Activity calls are given as the source filed them. The calls are words filed in the database; no cut-off is given here.
molecular target: T1, Proteinase-activated receptor 2 (Homo sapiens, UniProt P55085); assay: Agonist activity at PAR2 receptor in human HT-29 cells assessed as induction of intracellular calcium release; format: functional, cell-based; settings: not given
T1 sequence (P55085 whole entry): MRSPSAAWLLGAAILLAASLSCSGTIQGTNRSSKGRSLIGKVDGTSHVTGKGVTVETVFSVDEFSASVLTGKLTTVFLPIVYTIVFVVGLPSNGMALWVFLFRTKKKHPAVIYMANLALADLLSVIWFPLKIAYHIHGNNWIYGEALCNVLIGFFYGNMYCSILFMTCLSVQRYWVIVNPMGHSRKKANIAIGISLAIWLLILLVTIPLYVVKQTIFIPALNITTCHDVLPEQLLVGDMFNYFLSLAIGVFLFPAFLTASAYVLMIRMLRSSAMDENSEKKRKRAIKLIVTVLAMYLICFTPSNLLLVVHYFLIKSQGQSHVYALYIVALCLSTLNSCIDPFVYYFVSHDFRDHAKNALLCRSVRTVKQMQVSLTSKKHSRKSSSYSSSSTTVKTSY

SMILES	EC50
CC[C@H](C)[C@H](NC(=O)[C@H](CC1CCCCC1)NC(=O)c1ccno1)C(=O)NCc1ccc(C(=O)N2CCC(CN)CC2)cc1	1.1 µM
CC[C@H](C)[C@H](NC(=O)[C@H](CC1CCCCC1)NC(=O)c1ccno1)C(=O)Nc1ccc(C(=O)N2CCC(CN)CC2)cc1	> 50 µM
CC[C@H](C)[C@H](NC(=O)[C@H](CC1CCCCC1)NC(=O)c1ccno1)C(=O)NC1CCN([C@@H](CC(C)C)C(=O)N2CCC(CN)CC2)C1=O (stereo partly specified)	13.5 µM
CC[C@H](C)[C@H](NC(=O)[C@H](CC1CCCCC1)NC(=O)c1ccno1)C(=O)Nc1cccc(C(=O)N2CCC(CN)CC2)c1	2.2 µM
CC[C@H](C)[C@H](NC(=O)[C@H](CC1CCCCC1)NC(=O)c1ccno1)C(=O)N1CCCCC1C(=O)N1CCC(CN)CC1 (stereo partly specified)	7.1 µM
CC[C@H](C)[C@H](NC(=O)[C@H](CC1CCCCC1)NC(=O)c1ccno1)C(=O)N1CCCC(C(=O)N2CCC(CN)CC2)C1 (stereo partly specified)	17.1 µM
CC[C@H](C)[C@H](NC(=O)[C@H](CC1CCCCC1)NC(=O)c1ccno1)C(=O)N1CCC(C(=O)N2CCC(CN)CC2)CC1	13.7 µM

same assay, conditions: ht-29

SMILES	EC50
CC[C@H](C)[C@H](NC(=O)[C@H](CC1CCCCC1)NC(=O)c1ccno1)C(=O)N[C@H]1CCC2SC[C@@H](C(=O)N3CCC(CN)CC3)N2C1=O (stereo partly specified)	6.1 µM

molecular target: T2, Proteinase-activated receptor 1 (Homo sapiens) (UniProt P25116); assay: Agonist activity at human PAR1 receptor in HEK293 cells relative to TFLLR-NH2; format: functional, cell-based; settings: not given
T2 sequence (whole entry): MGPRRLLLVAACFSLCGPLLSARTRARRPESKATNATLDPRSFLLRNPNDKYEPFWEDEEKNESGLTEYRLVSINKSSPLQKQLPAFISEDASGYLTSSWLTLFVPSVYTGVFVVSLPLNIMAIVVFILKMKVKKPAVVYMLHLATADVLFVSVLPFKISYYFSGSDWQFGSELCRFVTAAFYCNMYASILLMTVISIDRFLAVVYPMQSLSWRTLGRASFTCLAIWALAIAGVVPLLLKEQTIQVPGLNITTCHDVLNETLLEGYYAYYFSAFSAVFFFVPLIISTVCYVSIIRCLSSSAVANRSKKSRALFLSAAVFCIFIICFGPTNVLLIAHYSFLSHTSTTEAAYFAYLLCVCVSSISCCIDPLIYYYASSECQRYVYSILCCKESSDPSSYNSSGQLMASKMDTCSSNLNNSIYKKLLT

SMILES	Activity
CC[C@H](C)[C@H](NC(=O)[C@H](Cc1ccccc1)NC(=O)c1ccco1)C(N)=O	Active

molecular target: T1, Proteinase-activated receptor 2; assay: Agonist activity at human PAR2 receptor in HEK293 cells assessed as induction of intracellular calcium release; format: functional, cell-based; settings: not given

SMILES	EC50
CC[C@H](C)[C@H](NC(=O)[C@H](CC1CCCCC1)NC(=O)c1coc(C)n1)C(N)=O	> 100 µM
CC[C@H](C)[C@H](NC(=O)[C@H](CC1CCCCC1)NC(=O)c1cnccn1)C(N)=O	> 100 µM
CC[C@H](C)[C@H](NC(=O)[C@H](CC1CCCCC1)NC(=O)c1ccco1)C(N)=O	> 50 µM

molecular target: T1, Proteinase-activated receptor 2; assay: Antagonist activity at PAR2 receptor in human HT-29 cells assessed as inhibition of intracellular calcium release; format: functional, cell-based; settings: read-out: IC50

SMILES	IC50
CC[C@H](C)[C@H](NC(=O)[C@H](CC1CCCCC1)NC(=O)c1ccno1)C(=O)Nc1ccc(CC(=O)N2CCOCC2)cc1	57 µM

same assay, conditions: read-out: pIC50 (converted)

SMILES	IC50
CC[C@H](C)[C@H](NC(=O)[C@H](CC1CCCCC1)NC(=O)c1ccno1)C(=O)N1CCC2(CCc3ccccc32)CC1	7.94 µM

molecular target: Proteinase-activated receptor 2 (Homo sapiens) (UniProt P55085); assay: Antagonist activity at PAR2 receptor in human HT-29 cells assessed as inhibition of intracellular calcium release at 5 uM relative to SLIGRLI-NH2; format: functional, cell-based; parameters: scale not given: the % may be the effect or the level left; settings: not given
Procedure, shortened: (§1)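 Single-point inhibition in Fluo-3-loaded HT29 cells. Antagonist was given at 5 or 50 μM before 2.5 μM SLIGRLI-NH2. Calcium efflux was read as fluorescence and expressed as percent inhibition, with 100% meaning complete block.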

SMILES	Activity
CC[C@H](C)[C@H](NC(=O)[C@H](CC1CCCCC1)NC(=O)c1ccno1)C(=O)N1CCC2(CCc3ccccc32)CC1	40%
CC[C@H](C)[C@H](NC(=O)[C@H](CC1CCCCC1)NC(=O)c1ccno1)C(=O)N1CCN(c2ccccc2)CC1	40%
CC[C@H](C)[C@H](NC(=O)[C@H](CC1CCCCC1)NC(=O)c1ccno1)C(=O)Nc1ccccc1-c1ccccc1	40%
CC[C@H](C)[C@H](NC(=O)[C@H](CC1CCCCC1)NC(=O)c1ccno1)C(=O)N1CCc2ccccc2C1	40%
CC[C@H](C)[C@H](NC(=O)[C@H](CC1CCCCC1)NC(=O)c1ccno1)C(=O)N1CCN(c2ccccc2C)CC1	40%
CC[C@H](C)[C@H](NC(=O)[C@H](CC1CCCCC1)NC(=O)c1ccno1)C(=O)Nc1cccc2ccccc12	40%

molecular target: Proteinase-activated receptor 2 (Homo sapiens) (UniProt P55085); assay: Antagonist activity at PAR2 receptor in human HT-29 cells assessed as inhibition of intracellular calcium release at 50 uM relative to SLIGRLI-NH2; format: functional, cell-based; settings: not given; procedure, shortened: as §1

SMILES	inhibition
CC[C@H](C)[C@H](NC(=O)[C@H](CC1CCCCC1)NC(=O)c1ccno1)C(=O)N1CCC2(CCc3ccccc32)CC1	Active

molecular target: Proteinase-activated receptor 2 (Homo sapiens) (UniProt P55085); assay: Agonist activity at PAR2 receptor in human HT-29 cells assessed as induction of intracellular calcium release at 1 uM relative to SLIGRLI-NH2; format: functional, cell-based; settings: not given
Procedure, shortened: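 HT29 cells, Fluo-3 AM loaded, in HBSS/HEPES/probenecid buffer pH 7.4 with 2% DMSO final. Each agonist given once at 1 μM. Fluorescence (ex 495/em 520 nm) was read over 60 s after addition, and iCa2+ release was compared with SLIGRLI-NH2.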

SMILES	Activity
CC[C@H](C)[C@H](NC(=O)[C@H](CC1CCCCC1)NC(=O)c1ccno1)C(=O)NCCCCCN	60%
CC[C@H](C)[C@H](NC(=O)[C@H](CC1CCCCC1)NC(=O)c1ccno1)C(=O)NCCCCC(=O)Nc1ccc(CCN)cc1	142%
CC[C@H](C)[C@H](NC(=O)[C@H](CC1CCCCC1)NC(=O)c1ccno1)C(=O)NCCCN	57%
CC[C@H](C)C(NC(=O)[C@H](CC1CCCCC1)NC(=O)c1ccno1)C(=O)NCCC(=O)NCc1cccnc1 (single isomer, unassigned)	122%
CC[C@H](C)[C@H](NC(=O)[C@H](CC1CCCCC1)NC(=O)c1ccno1)C(=O)NCCC(=O)N1CCC(CN)CC1	97%
CC[C@H](C)[C@H](NC(=O)[C@H](CC1CCCCC1)NC(=O)c1ccno1)C(=O)NCCC(=O)Nc1ccc(CCN)cc1	130%
CC[C@H](C)[C@H](NC(=O)[C@H](CC1CCCCC1)NC(=O)c1ccno1)C(=O)NCCCCC(=O)N1CCC(CN)CC1	181%
CC[C@H](C)[C@H](NC(=O)[C@H](CC1CCCCC1)NC(=O)c1ccno1)C(=O)NCCCCC(=O)NCc1cccnc1	130%

molecular target: Proteinase-activated receptor 2 (Homo sapiens) (UniProt P55085); assay: Agonist activity at PAR2 receptor in human HT-29 cells assessed as induction of intracellular calcium release at 50 uM relative to […]; format: functional, cell-based; settings: not given
Procedure, shortened: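 HT29 cells loaded with Fluo-3 AM in HBSS/HEPES/probenecid, pH 7.4. Compounds were tested at one concentration, 50 μM, and Ca2+ release (ex 495/em 520 nm, 60 s read) was expressed relative to 2-furoyl-LIGRLI-NH2 at the same concentration.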

SMILES	Activity
CC[C@H](C)[C@H](NC(=O)[C@@H](NC(=O)c1ccco1)C1CCCCC1)C(N)=O	12%
CC(C)C[C@H](NC(=O)c1ccco1)C(=O)N[C@@H](CC1CCCCC1)C(N)=O	43%
CC[C@H](C)[C@H](NC(=O)[C@H](Cc1ccccc1)NC(=O)c1ccco1)C(N)=O	67%
CC[C@H](C)[C@H](NC(=O)[C@H](CC1CCCCC1)NC(=O)c1ccco1)C(N)=O	58%
CC[C@H](C)[C@H](NC(=O)[C@H](CC(C)C)NC(=O)c1ccco1)C(N)=O	38%
CC(C)C[C@H](NC(=O)c1ccco1)C(=O)N[C@@H](Cc1ccccc1)C(N)=O	22%
CC(C)C[C@H](NC(=O)c1ccco1)C(=O)N[C@@H](Cc1ccc(F)cc1)C(N)=O	19%

From ChEMBL document CHEMBL1268911, “Novel agonists and antagonists for human protease activated receptor 2” (J Med Chem, 2010)
